Here are results for 12 compounds from ChEMBL document CHEMBL4020770, “Discovery of N-substituted-endo-3-(8-aza-bicyclo[3.2.1]oct-3-yl)-phenol and -phenyl carboxamide series of μ-opioid receptor antagonists” (Bioorg Med Chem Lett, 2017).

Data set [1] addresses T1, Mu-type opioid receptor (Homo sapiens, UniProt P35372). Kind of data set: Displacement of [3H]DPN from recombinant human mu opioid receptor expressed in CHOK1 cell membranes. The method, boiled down: (§1)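 Competition binding with the radioligand [3H]-DPN on membranes from CHO-K1 cells stably transfected with human recombinant μ or δ opioid receptor or guinea pig κ opioid receptor. Affinity is reported as pKi.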

Data set [2] deals with Delta-type opioid receptor (Homo sapiens, UniProt P41143). The data set is described as follows: Displacement of [3H]DPN from recombinant human delta opioid receptor expressed in CHOK1 cell membranes. The method, boiled down:
as §1

Data set [3] deals with Kappa-type opioid receptor (Cavia porcellus, UniProt P41144). Kind of data set: Displacement of [3H]DPN from guinea pig kappa opioid receptor expressed in CHOK1 cell membranes. The method, boiled down: as §1
Data set [4] can be described thus: (§2) Half life in rat liver microsomes. It is filed as ADME, microsome. As to conditions: liver microsomes.
A short description of data set [5]: (§3) Half life in dog liver microsomes. It is filed as ADME, Canis lupus familiaris, microsome. As to conditions: liver microsomes. (Liver microsomes are vesicles of endoplasmic reticulum, rich in cytochrome P450 enzymes.)
The nature of data set [6]: Half life in human liver microsomes. It is filed as ADME, microsome. As to conditions: liver microsomes.
The target in data set [7] is T1, Mu-type opioid receptor. The data set is described as follows: Intrinsic activity at recombinant human mu opioid receptor expressed in CHOK1 cells by [35S]GTPgammaS binding assay relative to DAMGO. The class given is functional, cell-based. In outline:
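Membranes from CHO-K1 cells stably transfected with human recombinant μ-opioid receptor; agonist activity measured as [35S]-GTPγS binding. Maximum compound-evoked response minus basal, expressed as percentage of the maximum response evoked by DAMGO.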

Data set [8] concerns Liver. The description is as §2. It is filed as ADME, microsome. As to conditions: microsomes.
In data set [9] the test system is Liver. The data set is described as §3. The class given is ADME, Canis lupus familiaris, microsome. As to conditions: microsomes.

As a reminder, the Ki is a measure of affinity in units of concentration, obtained from inhibition or displacement. One may read the half-life as the time needed for the level to fall by half in the phase considered. Higher therefore signals slow loss.

Kappa-type opioid receptor, sequence (P41144 whole entry): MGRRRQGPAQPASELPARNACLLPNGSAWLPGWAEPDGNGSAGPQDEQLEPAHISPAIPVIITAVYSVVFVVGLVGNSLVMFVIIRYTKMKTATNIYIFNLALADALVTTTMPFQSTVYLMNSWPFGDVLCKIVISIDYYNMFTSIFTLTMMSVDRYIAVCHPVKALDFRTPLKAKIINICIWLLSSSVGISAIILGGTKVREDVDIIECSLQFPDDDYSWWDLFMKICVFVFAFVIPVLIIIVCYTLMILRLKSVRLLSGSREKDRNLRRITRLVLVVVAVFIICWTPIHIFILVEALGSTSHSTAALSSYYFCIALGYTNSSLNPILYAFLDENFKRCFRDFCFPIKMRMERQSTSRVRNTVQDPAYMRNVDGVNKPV
T1 sequence (P35372 whole entry): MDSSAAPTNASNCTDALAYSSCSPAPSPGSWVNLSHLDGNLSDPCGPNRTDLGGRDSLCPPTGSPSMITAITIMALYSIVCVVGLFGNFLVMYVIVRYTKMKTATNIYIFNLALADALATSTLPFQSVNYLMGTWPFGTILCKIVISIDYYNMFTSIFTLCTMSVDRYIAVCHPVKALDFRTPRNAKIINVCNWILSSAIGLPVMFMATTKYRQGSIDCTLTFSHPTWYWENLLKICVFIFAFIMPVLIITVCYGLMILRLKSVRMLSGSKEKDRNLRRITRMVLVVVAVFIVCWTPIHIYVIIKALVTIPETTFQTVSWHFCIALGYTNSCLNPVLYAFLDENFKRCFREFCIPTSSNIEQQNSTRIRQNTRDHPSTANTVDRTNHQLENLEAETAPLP
Delta-type opioid receptor, sequence (P41143 whole entry): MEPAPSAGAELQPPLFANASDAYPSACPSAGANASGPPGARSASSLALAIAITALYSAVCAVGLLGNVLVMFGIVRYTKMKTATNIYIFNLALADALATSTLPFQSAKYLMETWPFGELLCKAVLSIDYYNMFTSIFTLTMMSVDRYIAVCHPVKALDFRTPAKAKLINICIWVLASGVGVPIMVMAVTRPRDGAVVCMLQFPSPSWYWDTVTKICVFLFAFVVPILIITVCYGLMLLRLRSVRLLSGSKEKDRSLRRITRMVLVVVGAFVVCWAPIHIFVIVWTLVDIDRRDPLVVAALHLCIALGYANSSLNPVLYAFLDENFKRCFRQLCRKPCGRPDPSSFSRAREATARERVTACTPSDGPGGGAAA

On to `CC(C)(C)c1ccc(CN2[C@@H]3CC[C@@H]2CC(c2cccc(C(N)=O)c2)C3)cc1` (relative stereo; 28a), for which the Ki in [1] was 0.1 nM; in data set [2] it was 1.58 nM; in [3] it was 0.1 nM. For the same compound, the half-life in data set [4], in [5] and in data set [6] was above 90 min throughout.
Turning to `Oc1cccc(C2C[C@H]3CC[C@H](C2)N3CCCc2ccccc2)c1` (relative stereo; 12a), the Ki was 0.1 nM in data set [1], 0.794 nM in [2] and 0.1 nM in [3]. Further, the half-life in data set [4] was 2 min; in data set [5], 2 min; in data set [6], 15 min.
As to `C[C@H]1CN(C[C@H](Cc2ccccc2)C(=O)NCC(=O)O)CC[C@@]1(C)c1cccc(O)c1` [ALVIMOPAN], the inhibitory constant (Ki) in [2] and in data set [3] was 5.01 nM throughout. Besides, in data set [7], the Intrinsic activity was -6%. In addition, the half-life in [4], in [5] and in [6] was above 90 min each time.
`NC(=O)c1cccc(C2C[C@H]3CC[C@H](C2)N3Cc2c(F)cccc2F)c1` (relative stereo; 26b): the Ki in data set [1] was 1260 nM; in data set [2], 5010 nM; in data set [3], 398 nM. The t1/2 in [8] stood at 74 min.
For the compound `NC(=O)c1cccc(C2C[C@H]3CC[C@H](C2)N3CCCOc2ccccc2)c1` (relative stereo), the values for the inhibition constant Ki in data set [1], in data set [2] and in data set [3] were 0.2 nM, 3.98 nM and 0.794 nM, respectively. Further, the half-life in [4] is 2 min; in [5] it was 7 min; in data set [6] it was above 90 min.
For `NC(=O)c1cccc(C2C[C@H]3CC[C@H](C2)N3CCCCN2C(=O)c3ccccc3C2=O)c1` (relative stereo; 29a), the values for the Ki in data set [1], in data set [2] and in data set [3] were 1.58 nM, 79.4 nM and 3.16 nM, respectively. The results for the half-life in data set [4], in data set [5] and in data set [6] were above 90 min, 18 min and above 90 min, respectively.
For the compound `NC(=O)c1cccc(C2C[C@H]3CC[C@H](C2)N3CCCc2ccccc2)c1` (relative stereo; 24b), the Ki in [1] is 15.8 nM; in data set [2], 200 nM. The t1/2 turned out to be 11 min in data set [8] and 18 min in data set [9].
As to `NC(=O)c1cccc(C2C[C@H]3CC[C@H](C2)N3CC(=O)C2CCCCC2)c1` (relative stereo; 30b), the results for the Ki in [1], in data set [2] and in data set [3] were 15.8 nM, 398 nM and 20 nM, respectively. The t1/2 came to 81 min in data set [8] and 9 min in data set [9].
Consider `O=C(CN1[C@@H]2CC[C@@H]1CC(c1cccc(O)c1)C2)C1CCCCC1` (relative stereo; 22a), for which the inhibitory constant (Ki) in [1] is 0.1 nM; in [2], 0.501 nM; in data set [3], 0.01 nM. Moreover, the half-life in data set [4] worked out at 2 min; in data set [5], 2 min; in data set [6], 12 min.
Consider `O=C1c2ccccc2C(=O)N1CCCCN1[C@@H]2CC[C@@H]1CC(c1cccc(O)c1)C2` (relative stereo; 21a), for which the Ki in data set [1] is 0.794 nM; in data set [2] it was 25.1 nM; in data set [3], 0.794 nM. The half-life in [4] came out at 18 min; in [5], 11 min; in data set [6] it was 33 min.
On to `NC(=O)c1cccc(C2C[C@H]3CC[C@H](C2)N3CC(O)Cc2ccccc2)c1` (stereo in doubt; 31b), for which the Ki in [1] was 31.6 nM; in [2] it was 501 nM; in data set [3], 79.4 nM. Besides, the t1/2 was 14 min in data set [8] and 59 min in data set [9].
For the compound `C[N+]1(CC2CC2)CC[C@]23c4c5ccc(O)c4O[C@H]2C(=O)CC[C@@]3(O)[C@H]1C5` (stereo partly specified) [METHYLNALTREXONE], the Ki in [1] was 7.94 nM; in data set [3], 20 nM. Also, in data set [7], the Intrinsic activity turned out to be 24%. Besides, the half-life in [4], in data set [5] and in [6] was above 90 min each time.
